{
  "source": "ChEMBL document CHEMBL1139690",
  "about": "“Comparison between two classes of selective EP(3) antagonists and their biological activities” (Bioorg Med Chem Lett, 2006)",
  "data": [
    {"test_system": "not listed separately", "test": "Half life in Sprague-Dawley rat at 10 mg/kg, po and 5 mg/kg, iv", "assay_type": "ADME, organism-based", "conditions": "in vivo", "units": {"half-life": "h"}, "values": [
      {"smiles": "Cc1ccc(OCc2c(Cl)cccc2Cl)c(/C=C/Cc2ccccc2/C=C/C(=O)O)c1", "half-life": 2},
      {"smiles": "O=C(/C=C/c1ccccc1Cc1ccc2ccccc2c1)NS(=O)(=O)c1cccs1", "half-life": 3}
    ]},
    {"molecular_target": "T1, Prostaglandin E2 receptor EP3 subtype (Homo sapiens, UniProt P43115)", "T1 sequence (P43115 whole entry)": "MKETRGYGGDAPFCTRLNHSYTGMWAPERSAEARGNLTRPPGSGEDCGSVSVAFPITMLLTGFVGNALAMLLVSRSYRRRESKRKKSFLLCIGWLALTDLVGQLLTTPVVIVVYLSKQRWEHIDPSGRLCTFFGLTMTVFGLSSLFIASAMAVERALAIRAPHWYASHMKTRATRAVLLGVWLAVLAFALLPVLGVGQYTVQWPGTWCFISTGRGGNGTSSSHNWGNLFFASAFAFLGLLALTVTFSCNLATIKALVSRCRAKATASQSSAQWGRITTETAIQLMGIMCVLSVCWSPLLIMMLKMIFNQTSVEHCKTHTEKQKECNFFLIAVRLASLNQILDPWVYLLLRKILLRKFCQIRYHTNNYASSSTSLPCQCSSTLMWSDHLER", "test": "Binding affinity to EP3 receptor in presence of HSA", "conditions": "not given", "values": [
      {"smiles": "O=C(O)/C=C/c1ccccc1Cc1ccc2ccccc2c1", "Ki": "400 nM (antagonist)"}
    ]},
    {"test_system": "not listed separately", "test": "Metabolism in human hepatocytes", "assay_type": "ADME, cell-based, Hepatocyte", "conditions": "read-out: Activity", "units": {"metabolised": "%"}, "values": [
      {"smiles": "O=C(/C=C/c1ccccc1Cc1ccc2ccccc2c1)NS(=O)(=O)c1cccs1", "metabolised": 45}
    ]},
    {"molecular_target": "Prostaglandin E2 receptor EP2 subtype (Homo sapiens, UniProt P43116)", "sequence (P43116 whole entry)": "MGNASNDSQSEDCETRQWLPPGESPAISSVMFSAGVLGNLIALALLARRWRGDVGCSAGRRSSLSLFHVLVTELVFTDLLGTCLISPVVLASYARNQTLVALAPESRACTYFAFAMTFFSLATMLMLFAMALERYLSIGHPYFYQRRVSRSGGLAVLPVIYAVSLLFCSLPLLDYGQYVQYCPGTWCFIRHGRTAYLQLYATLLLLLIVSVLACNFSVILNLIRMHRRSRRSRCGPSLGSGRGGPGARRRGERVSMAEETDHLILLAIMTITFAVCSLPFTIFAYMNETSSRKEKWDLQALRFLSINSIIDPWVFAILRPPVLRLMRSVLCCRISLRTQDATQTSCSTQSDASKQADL", "test": "Binding affinity to EP2 receptor", "conditions": "not given", "values": [
      {"smiles": "Cc1ccc(OCc2c(Cl)cccc2Cl)c(/C=C/Cc2ccccc2/C=C/C(=O)O)c1", "Ki": "5400 nM (antagonist)"},
      {"smiles": "O=C(/C=C/c1ccccc1Cc1ccc2ccccc2c1)NS(=O)(=O)c1cccs1", "Ki": "8600 nM (antagonist)"}
    ]},
    {"test_system": "not listed separately", "test": "Bioavailability in Sprague-Dawley rat at 10 mg/kg, po and 5 mg/kg, iv", "assay_type": "ADME, organism-based", "conditions": "in vivo", "units": {"bioavailability": "%"}, "values": [
      {"smiles": "Cc1ccc(OCc2c(Cl)cccc2Cl)c(/C=C/Cc2ccccc2/C=C/C(=O)O)c1", "bioavailability": 74},
      {"smiles": "O=C(/C=C/c1ccccc1Cc1ccc2ccccc2c1)NS(=O)(=O)c1cccs1", "bioavailability": 144}
    ]},
    {"molecular_target": "T2, Prostaglandin D2 receptor (Homo sapiens, UniProt Q13258)", "T2 sequence (Q13258 whole entry)": "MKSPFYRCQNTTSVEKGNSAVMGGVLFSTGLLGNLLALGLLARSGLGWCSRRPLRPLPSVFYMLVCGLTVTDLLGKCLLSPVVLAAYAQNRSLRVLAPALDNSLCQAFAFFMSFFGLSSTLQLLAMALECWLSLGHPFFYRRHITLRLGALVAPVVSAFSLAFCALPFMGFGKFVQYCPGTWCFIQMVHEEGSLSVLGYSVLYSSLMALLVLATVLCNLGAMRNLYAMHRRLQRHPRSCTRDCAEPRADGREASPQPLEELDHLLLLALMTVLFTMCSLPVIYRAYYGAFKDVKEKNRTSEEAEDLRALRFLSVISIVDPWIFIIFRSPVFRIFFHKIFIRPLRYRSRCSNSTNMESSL", "test": "Binding affinity to DP receptor", "conditions": "not given", "units": {"Ki": "nM"}, "values": [
      {"smiles": "O=C(O)/C=C/c1ccccc1Cc1ccc2ccccc2c1", "Ki": "> 500"},
      {"smiles": "Cc1ccc(OCc2c(Cl)cccc2Cl)c(/C=C/Cc2ccccc2/C=C/C(=O)O)c1", "Ki": "> 500"},
      {"smiles": "O=C(/C=C/c1ccccc1Cc1ccc2ccccc2c1)NS(=O)(=O)c1cccs1", "Ki": "> 500"}
    ]},
    {"molecular_target": "T3, Thromboxane A2 receptor (Homo sapiens, UniProt P21731)", "T3 sequence (P21731 whole entry)": "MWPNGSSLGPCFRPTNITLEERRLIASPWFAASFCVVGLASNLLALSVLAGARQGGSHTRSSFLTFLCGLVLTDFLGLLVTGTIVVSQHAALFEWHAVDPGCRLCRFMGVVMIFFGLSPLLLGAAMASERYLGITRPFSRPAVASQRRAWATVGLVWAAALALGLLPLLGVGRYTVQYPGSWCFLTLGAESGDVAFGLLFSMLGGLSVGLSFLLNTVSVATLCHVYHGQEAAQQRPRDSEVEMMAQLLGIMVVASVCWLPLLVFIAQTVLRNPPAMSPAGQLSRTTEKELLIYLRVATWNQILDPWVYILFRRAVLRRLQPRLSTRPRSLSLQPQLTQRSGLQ", "test": "Binding affinity to TP receptor", "conditions": "not given", "units": {"Ki": "nM"}, "values": [
      {"smiles": "O=C(O)/C=C/c1ccccc1Cc1ccc2ccccc2c1", "Ki": "> 500"},
      {"smiles": "Cc1ccc(OCc2c(Cl)cccc2Cl)c(/C=C/Cc2ccccc2/C=C/C(=O)O)c1", "Ki": "> 500"},
      {"smiles": "O=C(/C=C/c1ccccc1Cc1ccc2ccccc2c1)NS(=O)(=O)c1cccs1", "Ki": "> 500"}
    ]},
    {"molecular_target": "Prostaglandin F2-alpha receptor (Homo sapiens, UniProt P43088)", "sequence (P43088 whole entry)": "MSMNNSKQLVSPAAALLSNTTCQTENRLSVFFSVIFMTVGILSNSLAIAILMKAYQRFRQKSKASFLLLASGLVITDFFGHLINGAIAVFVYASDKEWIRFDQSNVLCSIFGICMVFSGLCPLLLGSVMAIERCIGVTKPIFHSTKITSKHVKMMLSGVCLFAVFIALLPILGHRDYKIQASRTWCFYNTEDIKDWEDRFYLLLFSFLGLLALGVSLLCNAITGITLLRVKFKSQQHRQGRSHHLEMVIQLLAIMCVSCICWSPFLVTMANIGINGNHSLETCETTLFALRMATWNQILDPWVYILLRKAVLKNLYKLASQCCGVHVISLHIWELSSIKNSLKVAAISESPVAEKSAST", "test": "Binding affinity to FP receptor", "conditions": "not given", "units": {"Ki": "nM"}, "values": [
      {"smiles": "O=C(O)/C=C/c1ccccc1Cc1ccc2ccccc2c1", "Ki": "> 500"},
      {"smiles": "Cc1ccc(OCc2c(Cl)cccc2Cl)c(/C=C/Cc2ccccc2/C=C/C(=O)O)c1", "Ki": "> 500"},
      {"smiles": "O=C(/C=C/c1ccccc1Cc1ccc2ccccc2c1)NS(=O)(=O)c1cccs1", "Ki": "> 500"}
    ]},
    {"molecular_target": "T4, Prostaglandin E2 receptor EP1 subtype (Homo sapiens, UniProt P34995)", "T4 sequence (P34995 whole entry)": "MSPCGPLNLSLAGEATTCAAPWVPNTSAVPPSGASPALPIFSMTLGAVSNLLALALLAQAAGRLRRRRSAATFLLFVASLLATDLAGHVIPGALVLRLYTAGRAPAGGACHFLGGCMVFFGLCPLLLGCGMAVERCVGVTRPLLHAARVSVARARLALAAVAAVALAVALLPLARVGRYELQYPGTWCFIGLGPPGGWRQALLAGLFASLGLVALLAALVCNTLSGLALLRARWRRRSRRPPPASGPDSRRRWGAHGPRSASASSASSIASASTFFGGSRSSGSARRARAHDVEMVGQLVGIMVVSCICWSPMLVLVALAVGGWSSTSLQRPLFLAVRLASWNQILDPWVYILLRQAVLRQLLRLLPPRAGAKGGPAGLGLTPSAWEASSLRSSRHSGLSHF", "test": "Binding affinity to EP1 receptor", "conditions": "not given", "values": [
      {"smiles": "O=C(O)/C=C/c1ccccc1Cc1ccc2ccccc2c1", "Ki": "> 100000 nM"},
      {"smiles": "Cc1ccc(OCc2c(Cl)cccc2Cl)c(/C=C/Cc2ccccc2/C=C/C(=O)O)c1", "Ki": "6700 nM (antagonist)"},
      {"smiles": "O=C(/C=C/c1ccccc1Cc1ccc2ccccc2c1)NS(=O)(=O)c1cccs1", "Ki": "9600 nM (antagonist)"}
    ]},
    {"test_system": "not listed separately", "test": "Cmax in Sprague-Dawley rat at 10 mg/kg, po and 5 mg/kg, iv after 30 mins", "assay_type": "ADME, organism-based", "conditions": "in vivo", "units": {"Cmax": "µM"}, "values": [
      {"smiles": "Cc1ccc(OCc2c(Cl)cccc2Cl)c(/C=C/Cc2ccccc2/C=C/C(=O)O)c1", "Cmax": 25},
      {"smiles": "O=C(/C=C/c1ccccc1Cc1ccc2ccccc2c1)NS(=O)(=O)c1cccs1", "Cmax": 21}
    ]},
    {"test_system": "not listed separately", "test": "Clearance in Sprague-Dawley rat at 10 mg/kg, po and 5 mg/kg, iv", "assay_type": "ADME, organism-based", "conditions": "in vivo", "units": {"clearance": "mL/min"}, "values": [
      {"smiles": "Cc1ccc(OCc2c(Cl)cccc2Cl)c(/C=C/Cc2ccccc2/C=C/C(=O)O)c1", "clearance": 16},
      {"smiles": "O=C(/C=C/c1ccccc1Cc1ccc2ccccc2c1)NS(=O)(=O)c1cccs1", "clearance": 12}
    ]},
    {"molecular_target": "Prostacyclin receptor (Homo sapiens, UniProt P43119)", "sequence (P43119 whole entry)": "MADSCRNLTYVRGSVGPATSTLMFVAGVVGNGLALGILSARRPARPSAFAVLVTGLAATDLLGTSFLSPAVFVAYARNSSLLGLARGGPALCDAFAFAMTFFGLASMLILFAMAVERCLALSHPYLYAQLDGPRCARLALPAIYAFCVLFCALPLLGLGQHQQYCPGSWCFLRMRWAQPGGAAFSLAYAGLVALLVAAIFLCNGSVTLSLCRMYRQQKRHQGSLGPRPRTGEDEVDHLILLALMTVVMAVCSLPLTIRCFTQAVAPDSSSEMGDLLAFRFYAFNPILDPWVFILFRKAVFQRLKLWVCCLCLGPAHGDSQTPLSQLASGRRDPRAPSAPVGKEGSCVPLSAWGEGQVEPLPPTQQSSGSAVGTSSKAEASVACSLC", "test": "Binding affinity to IP receptor", "conditions": "not given", "units": {"Ki": "nM"}, "values": [
      {"smiles": "O=C(O)/C=C/c1ccccc1Cc1ccc2ccccc2c1", "Ki": "> 500"},
      {"smiles": "Cc1ccc(OCc2c(Cl)cccc2Cl)c(/C=C/Cc2ccccc2/C=C/C(=O)O)c1", "Ki": "> 500"},
      {"smiles": "O=C(/C=C/c1ccccc1Cc1ccc2ccccc2c1)NS(=O)(=O)c1cccs1", "Ki": "> 500"}
    ]},
    {"molecular_target": "T1, Prostaglandin E2 receptor EP3 subtype", "test": "Binding affinity to EP3 receptor", "conditions": "not given", "values": [
      {"smiles": "O=C(O)/C=C/c1ccccc1Cc1ccc2ccccc2c1", "Ki": "47 nM (antagonist)"},
      {"smiles": "Cc1ccc(OCc2c(Cl)cccc2Cl)c(/C=C/Cc2ccccc2/C=C/C(=O)O)c1", "Ki": "3 nM (antagonist)"}
    ]},
    {"molecular_target": "Prostaglandin E2 receptor EP4 subtype (Homo sapiens, UniProt P35408)", "sequence (P35408 whole entry)": "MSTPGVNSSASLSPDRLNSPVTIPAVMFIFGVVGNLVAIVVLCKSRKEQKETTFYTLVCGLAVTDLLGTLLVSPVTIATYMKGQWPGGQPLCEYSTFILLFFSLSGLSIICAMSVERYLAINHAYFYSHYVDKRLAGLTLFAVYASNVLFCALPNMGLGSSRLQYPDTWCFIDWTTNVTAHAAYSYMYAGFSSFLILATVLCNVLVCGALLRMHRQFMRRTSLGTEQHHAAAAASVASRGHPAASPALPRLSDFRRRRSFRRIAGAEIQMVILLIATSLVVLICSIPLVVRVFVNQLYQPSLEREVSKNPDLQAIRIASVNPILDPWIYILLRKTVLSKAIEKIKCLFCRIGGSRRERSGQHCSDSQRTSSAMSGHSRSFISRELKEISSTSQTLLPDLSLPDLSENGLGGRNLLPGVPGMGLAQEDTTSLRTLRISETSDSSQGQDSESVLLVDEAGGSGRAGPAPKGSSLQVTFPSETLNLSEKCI", "test": "Binding affinity to EP4 receptor", "conditions": "not given", "values": [
      {"smiles": "O=C(O)/C=C/c1ccccc1Cc1ccc2ccccc2c1", "Ki": "13000 nM"},
      {"smiles": "Cc1ccc(OCc2c(Cl)cccc2Cl)c(/C=C/Cc2ccccc2/C=C/C(=O)O)c1", "Ki": "620 nM (antagonist)"},
      {"smiles": "O=C(/C=C/c1ccccc1Cc1ccc2ccccc2c1)NS(=O)(=O)c1cccs1", "Ki": "1300 nM (antagonist)"}
    ]},
    {"test_system": "not listed separately", "test": "Stability in rat hepatocytes after 3 hrs", "assay_type": "ADME, cell-based, Hepatocyte", "conditions": "read-out: Stability", "how_it_was_run": "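Incubation with rat hepatocytes for 3 h; percentage of parent compound recovered intact.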", "units": {"remaining at 3 h": "%"}, "values": [
      {"smiles": "O=C(/C=C/c1ccccc1Cc1ccc2ccccc2c1)NS(=O)(=O)c1cccs1", "remaining at 3 h": 43}
    ]},
    {"test_system": "Rattus norvegicus", "test": "Effect on carrageenan-induced paw hyperalgesia in po dosed rat", "assay_type": "functional", "conditions": "not given", "units": {"ED50": "mg/kg"}, "values": [
      {"smiles": "O=C(O)/C=C/c1ccccc1Cc1ccc2ccccc2c1", "ED50": 30},
      {"smiles": "Cc1ccc(OCc2c(Cl)cccc2Cl)c(/C=C/Cc2ccccc2/C=C/C(=O)O)c1", "ED50": 5.8},
      {"smiles": "O=C(/C=C/c1ccccc1Cc1ccc2ccccc2c1)NS(=O)(=O)c1cccs1", "ED50": 6.2}
    ]},
    {"molecular_target": "T5, Prostaglandin E2 receptor EP3 subtype (Homo sapiens) (UniProt P43115)", "T5 sequence (whole entry)": "T1 sequence (P43115 whole entry)", "test": "Antagonistic activity at EP3 receptor assessed as inhibition of cAMP production in HEK EBNA cells", "assay_type": "functional, cell-based", "conditions": "HEK293-EBNA, filed as antagonist", "units": {"Kb": "nM"}, "values": [
      {"smiles": "Cc1ccc(OCc2c(Cl)cccc2Cl)c(/C=C/Cc2ccccc2/C=C/C(=O)O)c1", "Kb": 5.8}
    ]},
    {"test_system": "Rattus norvegicus", "test": "Concentration in carrageenan-induced hyperalgesic rat at 10 mg/kg, po, 1 hr postdose", "assay_type": "functional", "conditions": "not given", "how_it_was_run": "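Young 100 g rats from the hyperalgesia model given 10 mg/kg po in 0.5% methocel as sodium salts; plasma concentration measured 1 h post-dosing, at the time hyperalgesia was assessed.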", "units": {"Activity": "µM"}, "values": [
      {"smiles": "O=C(O)/C=C/c1ccccc1Cc1ccc2ccccc2c1", "Activity": 5.4},
      {"smiles": "Cc1ccc(OCc2c(Cl)cccc2Cl)c(/C=C/Cc2ccccc2/C=C/C(=O)O)c1", "Activity": 2.5},
      {"smiles": "O=C(/C=C/c1ccccc1Cc1ccc2ccccc2c1)NS(=O)(=O)c1cccs1", "Activity": 5}
    ]},
    {"test_system": "Rattus norvegicus", "test": "Antiinflammatory activity against carrageenan-induced paw edema in po dosed rat", "assay_type": "functional", "conditions": "not given", "units": {"ED50": "mg/kg"}, "values": [
      {"smiles": "Cc1ccc(OCc2c(Cl)cccc2Cl)c(/C=C/Cc2ccccc2/C=C/C(=O)O)c1", "ED50": 5.1},
      {"smiles": "O=C(/C=C/c1ccccc1Cc1ccc2ccccc2c1)NS(=O)(=O)c1cccs1", "ED50": 1.2}
    ]}
  ]
}
